From ChEMBL document CHEMBL1154138, “Antioxidant C-glucosylxanthones from the leaves of Arrabidaea patellifera” (J Nat Prod, 2008)

Legend:
[1] = Antioxidant activity assessed as protection against peroxyl radical-induced alkaline phosphatase oxidation by fluorimetric assay; type: functional
How it was run: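 Microplate assay on pure compounds measuring protection of alkaline phosphatase (ALP) against peroxyl radical-induced loss of activity. EC50 is the antioxidant concentration that protects ALP to 50% from this loss, reported as pEC50.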

[2] = tested on: Radical scavenging activity; assay: Antioxidant activity assessed as ratio of drug concentration to DPPH concentration causing 50% DPPH radical scavenging activity […]; type: functional
Plasmodium falciparum = assay: Antiplasmodial activity against chloroquine-sensitive Plasmodium falciparum 3D7 by [3H]hypoxanthine incorporation assay; type: functional, organism-based

Structure (SMILES) | EC50 [1] | Ratio [2] | IC50 (Plasmodium falciparum)
O=c1c2cc(O)c(O)cc2oc2cc(O)c([C@@H]3O[C@H](CO)[C@@H](O)[C@H](O)[C@H]3O)c(O)c12 [MANGIFERIN] | 1260 nM | 0.12 | 23800 nM
O=C(/C=C/c1ccccc1)O[C@@H]1[C@@H](O)[C@H](c2c(O)cc3oc4cc(O)c(O)cc4c(=O)c3c2O)O[C@H](CO)[C@H]1O | 980 nM | 0.16 | 
O=C(/C=C/c1ccc(O)cc1)OC[C@H]1O[C@@H](c2c(O)cc3oc4cc(O)c(O)cc4c(=O)c3c2O)[C@H](O)[C@@H](O)[C@@H]1O | 1480 nM | 0.23 | > 38200 nM
O=C(O[C@@H]1[C@@H](O)[C@H](c2c(O)cc3oc4cc(O)c(O)cc4c(=O)c3c2O)O[C@H](CO)[C@H]1O)c1ccc(O)cc1 | 980 nM | 0.11 | 26500 nM
O=C(/C=C/c1ccc(O)c(O)c1)O[C@@H]1[C@@H](O)[C@H](c2c(O)cc3oc4cc(O)c(O)cc4c(=O)c3c2O)O[C@H](CO)[C@H]1O | 1180 nM | 0.1 | 
O=C(/C=C/c1ccc(O)cc1)O[C@@H]1[C@@H](O)[C@H](c2c(O)cc3oc4cc(O)c(O)cc4c(=O)c3c2O)O[C@H](CO)[C@H]1O | 830 nM | 0.16 | 18100 nM
O=c1c(O)c(-c2ccc(O)c(O)c2)oc2cc(O)cc(O)c12 [QUERCETIN] | 1000 nM | 0.092 | 
